Measurements reported in ChEMBL document CHEMBL2146390, “Identification of Hydroxybenzoic Acids as Selective Lactate Receptor (GPR81) Agonists with Antilipolytic Effects” (ACS Med Chem Lett, 2012).
Active and inactive are the calls of the source. The calls are words filed in the database; no cut-off is given here.

Experiments:
[1] = biological target: Hydroxycarboxylic acid receptor 1 (Homo sapiens, UniProt Q9BXC0); assay: Agonist activity at human recombinant GPR81 transfected in african green monkey COS-7 cells after 20 mins by [35S]GTPgammaS binding assay; assay type: functional, cell-based
In short: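 hGPR81 agonism measured by GTPγS binding, run as in an earlier cited report; EC50 values are the mean of at least two determinations with standard deviation.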

[2] = biological target: G-protein coupled receptor 81 (Macaca mulatta, UniProt B9UM29); assay: Agonist activity at monkey GPR81; assay type: functional
[3] = biological target: G-protein coupled receptor 81 (Canis lupus familiaris, UniProt B9UM26); assay: Agonist activity at dog GPR81; assay type: functional
Protein Gpr81 = biological target: T1, Protein Gpr81 (Rattus norvegicus, UniProt G3V906); assay: Agonist activity at rat GPR81; assay type: functional
T1 sequence (G3V906 whole entry): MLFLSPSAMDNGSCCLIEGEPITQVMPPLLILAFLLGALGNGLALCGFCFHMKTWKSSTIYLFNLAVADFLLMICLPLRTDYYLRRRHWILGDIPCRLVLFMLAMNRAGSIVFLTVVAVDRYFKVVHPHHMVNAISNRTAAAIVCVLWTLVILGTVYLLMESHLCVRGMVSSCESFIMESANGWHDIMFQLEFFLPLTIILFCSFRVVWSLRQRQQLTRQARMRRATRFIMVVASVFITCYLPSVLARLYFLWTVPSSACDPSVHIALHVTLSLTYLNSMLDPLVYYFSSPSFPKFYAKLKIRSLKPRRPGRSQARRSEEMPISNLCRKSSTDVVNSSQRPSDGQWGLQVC

[4] = biological target: T2, Hydroxycarboxylic acid receptor 1 (Mus musculus, UniProt Q8C131); assay: Agonist activity at mouse GPR81; assay type: functional
T2 sequence (Q8C131 whole entry): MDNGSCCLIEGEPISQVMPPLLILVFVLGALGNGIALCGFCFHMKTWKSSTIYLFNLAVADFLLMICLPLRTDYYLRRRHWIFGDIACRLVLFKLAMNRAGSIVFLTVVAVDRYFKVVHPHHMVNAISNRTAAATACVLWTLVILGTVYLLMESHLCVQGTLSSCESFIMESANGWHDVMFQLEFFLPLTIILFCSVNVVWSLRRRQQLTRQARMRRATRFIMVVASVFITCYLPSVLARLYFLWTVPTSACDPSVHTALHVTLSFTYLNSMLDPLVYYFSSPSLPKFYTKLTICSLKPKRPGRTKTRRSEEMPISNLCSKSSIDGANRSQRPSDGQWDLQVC

[5] = Agonist activity at hamster GPR81; assay type: functional, Cricetinae
[6] = Tmax in C57B16/J mouse at 30 mg/kg, po; assay type: ADME, organism-based; parameters: dose 30 mg/kg, route oral; details: in vivo
In short: (§1)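 Mice received single oral doses of 30 or 100 mg/kg. Exposure was followed over time to derive tmax, AUCinf, Cmax (ng/mL, converted to μM) and t1/2.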

[7] = Tmax in C57B16/J mouse at 100 mg/kg, po; assay type: ADME, organism-based; parameters: dose 100 mg/kg, route oral; details: in vivo; in short: as §1
[8] = AUC (0 to infinity) in C57B16/J mouse at 30 mg/kg, po; assay type: ADME, organism-based; parameters: dose 30 mg/kg, route oral, time infinity; details: plasma; in short: as §1
[9] = AUC (0 to infinity) in C57B16/J mouse at 100 mg/kg, po; assay type: ADME, organism-based; parameters: time infinity, dose 100 mg/kg, route oral; details: plasma; in short: as §1
[10] = Cmax in C57B16/J mouse at 30 mg/kg, po; assay type: ADME, organism-based; parameters: dose 30 mg/kg, route oral; details: in vivo; in short: as §1
[11] = Cmax in C57B16/J mouse at 100 mg/kg, po; assay type: ADME, organism-based; parameters: dose 100 mg/kg, route oral; details: in vivo; in short: as §1
[12] = Half life in C57B16/J mouse at 30 mg/kg, po; assay type: ADME, organism-based; parameters: dose 30 mg/kg, route oral; details: in vivo; in short: as §1
[13] = Half life in C57B16/J mouse at 100 mg/kg, po; assay type: ADME, organism-based; parameters: dose 100 mg/kg, route oral; details: in vivo; in short: as §1
Mus musculus [14] = assay: Antilipolytic activity in DIO C57B16/J mouse assessed as reduction in nonesterified free fatty acid cholesterol level at 30 mg/kg, po after 30 mins by enzymatic assay; assay type: functional, organism-based; parameters: dose 30 mg/kg
In short: (§2)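 Acute oral dosing at 30, 100 or 300 mg/kg in C57Bl6/J mice fed high-fat chow for 10 weeks (DIO) and fasted overnight. Nonesterified free fatty acid cholesterol (NEFAc) served as the lipolysis marker. Niacin 30 was a reference arm, and groups were compared with vehicle (P < 0.05, P < 0.01).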

Mus musculus [15] = assay: Antilipolytic activity in DIO C57B16/J mouse assessed as reduction in nonesterified free fatty acid cholesterol level at 100 mg/kg, po after 30 mins by enzymatic assay; assay type: functional, organism-based; parameters: dose 100 mg/kg; in short: as §2
Mus musculus [16] = assay: Antilipolytic activity in DIO C57B16/J mouse assessed as reduction in nonesterified free fatty acid cholesterol level at 300 mg/kg, po after 30 mins by enzymatic assay; assay type: functional, organism-based; parameters: dose 300 mg/kg; in short: as §2

Sequence of Hydroxycarboxylic acid receptor 1 (Homo sapiens, UniProt Q9BXC0) (Q9BXC0 whole entry): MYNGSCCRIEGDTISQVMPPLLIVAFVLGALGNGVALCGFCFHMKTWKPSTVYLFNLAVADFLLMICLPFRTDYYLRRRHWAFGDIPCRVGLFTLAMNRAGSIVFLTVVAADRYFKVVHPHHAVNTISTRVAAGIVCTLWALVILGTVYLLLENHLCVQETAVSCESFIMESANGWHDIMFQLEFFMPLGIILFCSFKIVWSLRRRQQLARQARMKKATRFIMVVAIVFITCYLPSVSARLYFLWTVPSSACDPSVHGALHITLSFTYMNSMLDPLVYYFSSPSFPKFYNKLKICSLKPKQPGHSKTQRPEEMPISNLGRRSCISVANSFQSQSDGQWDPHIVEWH
Sequence of G-protein coupled receptor 81 (Macaca mulatta, UniProt B9UM29) (B9UM29 whole entry): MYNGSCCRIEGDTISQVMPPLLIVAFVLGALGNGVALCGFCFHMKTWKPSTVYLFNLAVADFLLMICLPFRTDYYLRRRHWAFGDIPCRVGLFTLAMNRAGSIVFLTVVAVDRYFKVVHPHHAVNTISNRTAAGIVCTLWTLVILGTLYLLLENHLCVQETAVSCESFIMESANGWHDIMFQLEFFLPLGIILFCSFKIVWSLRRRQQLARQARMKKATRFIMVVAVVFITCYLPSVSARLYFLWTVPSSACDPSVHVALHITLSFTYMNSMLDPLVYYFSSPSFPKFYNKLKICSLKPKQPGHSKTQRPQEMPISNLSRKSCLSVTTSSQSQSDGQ
Sequence of G-protein coupled receptor 81 (Canis lupus familiaris, UniProt B9UM26) (B9UM26 whole entry): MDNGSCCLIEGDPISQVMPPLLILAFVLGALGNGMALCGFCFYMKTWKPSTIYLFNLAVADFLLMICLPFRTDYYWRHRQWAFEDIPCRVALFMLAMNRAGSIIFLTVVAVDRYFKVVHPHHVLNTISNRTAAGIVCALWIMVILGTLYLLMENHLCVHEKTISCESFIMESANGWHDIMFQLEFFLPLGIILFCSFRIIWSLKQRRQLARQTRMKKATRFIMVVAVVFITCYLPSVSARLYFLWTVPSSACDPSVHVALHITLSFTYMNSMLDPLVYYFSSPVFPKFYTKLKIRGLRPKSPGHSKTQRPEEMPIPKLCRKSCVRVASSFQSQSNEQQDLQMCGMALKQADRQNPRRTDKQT

Compound	EC50 [1]	also measured
Cc1cc(O)cc(C(=O)O)c1	42 µM	–
O=C(O)c1cc(O)c[n+]([O-])c1	> 1000 µM	–
O=C(O)c1cccnc1	–	Activity (Mus musculus [14]): Active
COc1cc(O)cc(C(=O)O)c1	> 1000 µM	–
Oc1cc(O)cc(-c2nnn[nH]2)c1	> 1000 µM	–
CP(=O)(O)c1cc(O)cc(O)c1	> 1000 µM	–
O=C(O)c1cc(O)cc(C(F)(F)F)c1	> 1000 µM	–
O=C(O)c1cc(O)cc(-c2ccccc2)c1	> 1000 µM	–
O=P(O)(O)c1cc(O)cc(O)c1	> 1000 µM	–
CC(C)(C)c1cc(O)cc(C(=O)O)c1	> 1000 µM	–
N#Cc1cc(O)cc(C(=O)O)c1	> 1000 µM	–
O=C(O)c1cncc(O)c1	> 1000 µM	–

Continued, in another order:

EC50 [1]	Compound	also measured
184 µM	O=C(O)c1cccc(O)c1 [3-HYDROXYBENZOIC ACID]	–
16 µM	O=C(O)c1cc(O)cc(Cl)c1	EC50 [2]: 17 µM; EC50 [3]: 67 µM; EC50 (Protein Gpr81): 7 µM; EC50 [4]: 22 µM; EC50 [5]: 27 µM; Tmax [6]: 30 min; Tmax [7]: 30 min; AUC(0-inf) [8]: 9360 ng·h/mL; AUC(0-inf) [9]: 51300 ng·h/mL; Cmax [10]: 67.2 µM; Cmax [11]: 342 µM; half-life [12]: 88.2 min; half-life [13]: 66 min; Activity (Mus musculus [14]): Active; Activity (Mus musculus [15]): Active; Activity (Mus musculus [16]): Active
377 µM	O=C(O)c1cc(O)cc(O)c1 [3,5-DIHYDROXYBENZOIC ACID]	–
38 µM	O=C(O)c1cc(O)cc(F)c1	–
> 1000 µM	OB(O)c1cccc(O)c1	–
129 µM	O=C(O)c1cc(O)cc(Br)c1	–
